Bioassay records: PubChem BioAssay, Broad Institute
Only some compounds are listed: those with a hit (about 1.7% of all), similar ones and a draw of the others.
CAL PDZ FP-1 – CAL PDZ (human) peptide binding inhibition; Q9HD26; purified CAL PDZ, TMR-peptide fluorescence polarization, 1 h; inhibition, % at 24.9 µM; hit rate 0.92% among 300,000; AID 602252;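 active means mean inhibition of at least 30% with at least half of replicates also reaching 30%; inconclusive means no clear call, values can overlap the other calls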
AI-2 QS modul – modulators of Vibrio harveyi AI-2 quorum sensing system; activity change, % at 7.5 µM; Vibrio harveyi JMH597 AI-2 luminescence/OD600 ratio, 9 h; active compounds read low; strain lacks LuxN and CqsS sensors; 0 = neutral-control median; hit rate 0.4% among 300,000; in the data active means activity change below about -75%, passing the limit was not always enough; inconclusive means no clear call, values can overlap the other calls;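 further: luminescence divided by OD600 gain over 9 h not by final OD600 alone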
CAL PDZ FP-2 – blocks peptide binding to human CAL PDZ domain | purified CAL PDZ, TMR-peptide fluorescence polarization, 1 h | inhibition, % at 20 µM | hit rate 0.02% among 330,000 | AID 504414;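 active means highest replicate inhibition of at least 40%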
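Test system: tagged CAL PDZ domain / Buffer or medium: sodium phosphate/NaCl buffer pH 7.4 with TCEP, IgG, Thesit / Reagent: TMR-labelled reporter peptide T*-PRC34 bound in PDZ groove / Compound dosing: single point, 20 µM / Schedule: 1 h incubation at room temperature before polarization reading / Technique: fluorescence polarization (mP) / Benchmarks: unlabelled peptide, DMSO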
ARNT TACC3 PPI – ARNT/TACC3 interaction disruption. Q9Y6A5. AlphaScreen His-ARNT PAS-B/GST-TACC3 binding, luminescence; TACC3 fragment carries E629A point mutation. inhibition, % at 9.99 µM. hit rate 0.66% among 390,000;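 active means mean inhibition of replicates at least 50% and at least half of replicates each reaching 50%; inconclusive means half or more replicates reach 50% but mean below 50%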
Rce1 inh – inhibitors of yeast Ras-converting enzyme. calls only. hit rate 0.27% among 290,000. yeast membranes, quenched prenylated peptide cleavage fluorescence;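 active means fall in fluorescence gain of 50% or more versus controls, with final raw signal at or below 3038400; inconclusive means same 50% fall but final raw signal above 3038400; inactive means fall in fluorescence gain under 50%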
Target sequence (Q03530 whole entry, looked up): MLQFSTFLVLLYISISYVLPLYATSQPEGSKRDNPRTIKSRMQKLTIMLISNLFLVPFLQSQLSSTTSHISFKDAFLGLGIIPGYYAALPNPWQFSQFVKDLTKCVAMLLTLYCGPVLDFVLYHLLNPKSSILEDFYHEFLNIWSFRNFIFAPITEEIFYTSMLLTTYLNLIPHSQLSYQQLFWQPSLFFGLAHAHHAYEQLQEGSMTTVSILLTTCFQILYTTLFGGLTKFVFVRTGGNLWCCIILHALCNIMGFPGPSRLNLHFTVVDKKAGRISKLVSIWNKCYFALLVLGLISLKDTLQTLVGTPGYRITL
A number is an active result; n = inactive; u = inconclusive; x = no result shown; + = active, no number.

SMILES	CAL PDZ FP-1	AI-2 QS modul	CAL PDZ FP-2	ARNT TACC3 PPI	Rce1 inh
Cc1ccccc1-c1nnc(SCC(=O)Nc2ccc3c(c2)OCCO3)n1N	n	n	n	n	x
Cc1[nH]n(-c2ccccc2)c(=O)c1/C=N/NC(=O)c1cccc([N+](=O)[O-])c1	n	x	n	30.7	x
Cn1c(=O)cc(OCC(=O)NCCCN2CCN(Cc3ccccc3)CC2)c2ccccc21	39	n	n	x	n
O=C(/C=C/c1cccc([N+](=O)[O-])c1)NCc1ccc2c(c1)OCO2	n	n	n	n	n
COc1ccc(C(=O)NCc2nnc(SCC(=O)NCc3ccco3)o2)cc1	88	n	n	n	n
CCOc1nc(-c2ccccc2)ccc1-c1noc(COc2ccccc2)n1	n	n	n	n	n
Cc1ccc(C(=O)NC(=S)NNC(=O)CCN2CCOCC2)cc1	n	n	n	40	n
COc1cccc(/C=N/Nc2ccc(C(=O)O)cc2)c1O	n	n	n	n	x
O=C(c1ccc2nc[nH]c2c1)N1CCc2ccccc2C1	54	n	n	n	n
CC1(c2ccc(Cl)cc2)NC(=O)N(CC(=O)NCc2ccc(F)cc2)C1=O (centres undefined)	n	n	n	n	x
Cc1ccc(/C=C/C(=O)Nc2nn[nH]n2)o1	n	n	n	61	n
C=CCNCCCCOc1ccc(OCC)cc1	44.8	n	x	n	n
Cc1nnc(SCc2ccccn2)n(N)c1=O	n	n	n	+	n
CCC(=O)Nc1nc(N)n(-c2ccccc2)n1	n	n	n	n	n
Cc1cccc(C(=O)NNC(=S)NC(=O)c2ccccc2)c1	x	u	n	n	n
CC1=NN(c2ccc(C(=O)O)c(N)c2)C(=O)C1	n	n	n	46.9	n
C#CCOCCOCCOCCNc1nc(N2CCN(C(=O)[C@H](Cc3ccc(O)cc3)n3cc([C@@H](N)C(C)CC)nn3)CC2)nc(N2CCN(C(=O)[C@H](CCCCN)n3cc([C@@H](N)CC(C)C)nn3)CC2)n1 (some centres undefined)	x	n	x	x	n
Cc1ccnc2c1ccc1cccnc12	n	x	n	63	x
CCCCc1ccc(S(=O)(=O)Nc2nnc(C)s2)cc1	51.9	-97.7	n	n	n
COc1ccc(NC(=O)COC(=O)c2ccc([N+](=O)[O-])o2)cc1Cl	x	-89	n	n	n
CC(=O)c1cccc(N(CC(=O)Nc2ccccc2F)S(C)(=O)=O)c1	n	n	n	n	n
O=C(Nc1nnc(-c2ccccc2Cl)o1)c1ccc(S(=O)(=O)N2CCCCCC2)cc1	x	n	x	x	n
CO[C@H](CN(C)S(=O)(=O)c1cn(C)cn1)[C@H](C)CN(C(=O)Nc1ccc(F)cc1)[C@H](C)CO	x	x	x	n	x
CN=c1scc(-c2ccccc2F)n1/N=C/c1ccc[nH]1	n	n	n	n	n
O=C(N/N=C/c1ccc([N+](=O)[O-])o1)C(O)c1ccccc1 (centres undefined)	n	-88.6	n	n	n
SMILES	CAL PDZ FP-1	AI-2 QS modul	CAL PDZ FP-2	ARNT TACC3 PPI	Rce1 inh
CCCCCC[N+](C)(C)CC/C=C1/c2ccccc2Sc2ccc(Cl)cc21	n	n	n	n	n
COc1ccc(C2=NN(S(=O)(=O)c3ccccc3)C(c3ccccc3)C2)cc1 (centres undefined)	n	n	n	n	n
O=C(COC(=O)CSc1ccccc1)NNC(=O)c1ccc([N+](=O)[O-])cc1	n	n	n	n	n
COC(=O)Cc1c(O)ccn(Cc2ccccc2OC)c1=O	46.6	n	n	n	n
CCOC(=O)c1cnc2ncnn2c1N	52	n	n	n	n
CCN(CC)CCNC(=O)CSc1c2c(nc3cc(Cl)ccc13)CCCC2	n	n	n	x	+
C=CCn1c(SCC(=O)Nc2cc(C)on2)nnc1C1COc2ccccc2O1 (centres undefined)	n	n	n	n	n
C[C@@H]1CN([C@@H](C)CO)C(=O)Cc2cc(NC(=O)CCN3CCOCC3)ccc2O[C@@H]1CN(C)S(=O)(=O)c1cn(C)cn1	x	x	x	n	x
O=C(NN=C1C2CC3CC(C2)CC1C3)c1ccncc1	n	n	n	n	n
CCOC(=O)c1cc2c(=O)n3cccc(C)c3nc2n(CC(C)C)c1=NC(=O)c1ccco1	n	n	n	n	+
COc1cc2ccccc2cc1C(=O)N(CCN(C)C)c1nc2ccc(C)cc2s1	n	n	n	n	+
Cc1nc(N)[nH]c(=O)c1CC(=O)OCCCl	56	n	n	n	n
COc1ccc(Cl)cc1C(=O)NNC(=O)COC(=O)c1cccs1	x	x	n	n	x
c1ccc(CN2CCOCCOCCOCC2)cc1	n	n	n	n	n
Cc1cc(C(=O)NNC(=O)C(C)NS(=O)(=O)c2ccccc2F)c(C)o1 (centres undefined)	x	x	n	n	x
O=C(CCN1CCOCC1)Nc1cc(C(=O)Nc2ccc(Cl)cc2)ccc1N1CC2CC(C1)c1cccc(=O)n1C2 (centres undefined)	62	n	n	n	n
CCOC(=O)CNC(=O)CSc1nnc(Cn2cnc3ccccc32)n1C	+	n	n	n	x
O=C(N/N=C\c1cccc([N+](=O)[O-])c1O)C1COc2ccccc2O1 (centres undefined)	n	n	n	62.9	n
CN(CC(=O)Nc1cc(C(F)(F)F)ccc1-n1cncn1)Cc1nc2ccccc2c(=O)[nH]1	x	x	n	n	x
C/C(=N\NC(=O)c1cc(-c2ccncc2)nc2ccccc12)c1ccc(OC(F)F)cc1	69.6	n	n	n	n
COc1ccc(C(=O)NCC(=O)Nc2ccc(F)cc2)cc1OC	n	n	n	n	n
O=C(CN1CC(=O)Oc2ccccc21)OCC(=O)c1ccc(Br)cc1	n	n	n	71	n
O=C(NNS(=O)(=O)c1ccc(F)cc1)c1ccccc1F	41	n	n	n	n
Cc1ccc(NC(=O)c2cc(NC(=O)/C=C\C(=O)O)ccc2N2CCCCC2)cc1	n	n	n	n	n
C=CCN(c1ccccc1OC)S(=O)(=O)c1cccc(C(=O)NC2=NCCS2)c1	n	x	n	n	x
SMILES	CAL PDZ FP-1	AI-2 QS modul	CAL PDZ FP-2	ARNT TACC3 PPI	Rce1 inh
COCCCn1c(C)cc(C(=O)CN2c3cccc4cccc(c34)S2(=O)=O)c1C	n	x	n	n	x
O=C(OCc1cc(Cl)ccc1OC(F)F)c1ccc([N+](=O)[O-])o1	x	-99	x	x	n
CCOC(=O)Oc1ccc2c(=O)c(Oc3cc(C)cc(C)c3)coc2c1	x	n	n	n	n
COCCN(CCOC)S(=O)(=O)c1ccc(C(=O)Nc2nnc(C3CC3)o2)cc1	n	x	n	47	x
O=C1C(=O)N(C/C=C/c2ccccc2)c2ccccc21	n	n	n	n	+
COc1cc(/C=N/NC(=O)c2cc(C3CC3)[nH]n2)cc(OC)c1OC	n	n	n	n	n
